From ChEMBL document CHEMBL1154411, “Determination of the primary target of a quinolone drug and the effect of quinolone resistance-conferring mutations by measuring quinolone sensitivity based on its mode of action” (Antimicrob Agents Chemother, 2007) come the findings set out here.

Activity calls are given as the source filed them. No cut-off for these calls is given here.

The subject of test [1] is Escherichia coli. Put plainly: Induction of Escherichia coli DNA gyrase-mediated negatively supercoiled Escherichia coli pBR322 DNA cleavage at 50 uM after 10 mins by gel electrophoresis. The method in brief:
(§1)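 Negatively supercoiled pBR322 (300 ng) incubated with titrated topoisomerase (tetramer amounts) in 50 mM Tris-HCl pH 8, 10 mM MgCl2, 10 mM DTT, 50 μg/ml BSA, 1 mM ATP, 5 μg/ml tRNA, 10 min at 37°C, with or without 50 μM norfloxacin. Trapped by 1% SDS, then EDTA/proteinase K, extracted, and run on 1.2% agarose with ethidium bromide; activity is linear DNA per enzyme amount.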

In test [2] the target is T1, DNA gyrase (Staphylococcus aureus) (UniProt P0A0K8+P20831). Nature of the test: Induction of Staphylococcus aureus DNA gyrase-mediated negatively supercoiled Escherichia coli pBR322 DNA cleavage at 50 uM after 10 mins by gel electrophoresis. Format: protein-complex assay. The method in brief: as §1
For test [3], the system named is T2, DNA topoisomerase 4 subunit A (Escherichia coli K-12), P0AFI2 [S80L].
T2 sequence (whole entry): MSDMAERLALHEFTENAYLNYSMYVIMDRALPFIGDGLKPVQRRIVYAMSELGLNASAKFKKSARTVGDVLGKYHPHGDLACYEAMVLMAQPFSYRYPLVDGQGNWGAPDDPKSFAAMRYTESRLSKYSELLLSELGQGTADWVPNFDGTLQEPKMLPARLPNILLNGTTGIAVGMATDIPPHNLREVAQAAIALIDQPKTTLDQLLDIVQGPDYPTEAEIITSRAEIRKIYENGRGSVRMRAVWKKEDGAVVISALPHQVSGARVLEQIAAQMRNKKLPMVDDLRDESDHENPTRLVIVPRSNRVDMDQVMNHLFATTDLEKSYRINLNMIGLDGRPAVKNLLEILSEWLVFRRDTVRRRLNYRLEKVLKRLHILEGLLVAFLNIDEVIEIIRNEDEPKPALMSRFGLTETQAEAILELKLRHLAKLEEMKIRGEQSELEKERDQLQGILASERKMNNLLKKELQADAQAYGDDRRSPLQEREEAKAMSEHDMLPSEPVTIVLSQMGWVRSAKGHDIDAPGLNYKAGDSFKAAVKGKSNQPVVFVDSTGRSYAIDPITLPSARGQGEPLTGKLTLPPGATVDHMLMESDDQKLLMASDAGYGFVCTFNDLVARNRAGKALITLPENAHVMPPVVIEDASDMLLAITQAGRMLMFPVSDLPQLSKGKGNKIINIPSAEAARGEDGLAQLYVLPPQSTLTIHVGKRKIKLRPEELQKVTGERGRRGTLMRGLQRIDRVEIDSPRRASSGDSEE
Put plainly: (§2) Induction of Escherichia coli DNA topoisomerase 4-mediated negatively supercoiled Escherichia coli pBR322 DNA cleavage assessed as amount of linear DNA generated per unit amount of enzyme at 50 uM after 10 mins by gel electrophoresis. In a few lines:
as §1

Test [4] has as its system Escherichia coli. Described as §2. In a few lines:
as §1

Test [5] addresses DNA gyrase (Escherichia coli) (UniProt P0AES6+P0AES4). Nature of the test: Induction of Escherichia coli DNA gyrase-mediated negatively supercoiled Escherichia coli pBR322 DNA cleavage assessed as amount of linear DNA generated per unit amount of enzyme at 50 uM after 10 mins by gel electrophoresis. The format is protein-complex assay. In a few lines:
as §1

Test [6] deals with Staphylococcus aureus. Put plainly: Induction of Staphylococcus aureus DNA topoisomerase 4-mediated negatively supercoiled Escherichia coli pBR322 DNA cleavage assessed as amount of linear DNA generated per unit amount of enzyme at 50 uM after 10 mins by gel electrophoresis. In a few lines:
as §1

Test [7] concerns Escherichia coli. Put plainly: Induction of Escherichia coli DNA gyrase-mediated Escherichia coli pBR322 DNA cleavage assessed as ratio of drug-induced DNA cleavage to spontaneous DNA cleavage at 50 uM after 10 mins by gel electrophoresis. In a few lines: (§3)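 Quinolone sensitivity is the ratio of specific cleavage activity with 50 μM norfloxacin to the activity without it. Both come from the same pBR322 cleavage reaction: 37°C for 10 min with 1 mM ATP, then SDS/proteinase K trapping, with linear DNA resolved on ethidium-stained 1.2% agarose gels.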

For test [8], the system named is Escherichia coli. Nature of the test: Induction of Escherichia coli DNA topoisomerase 4-mediated Escherichia coli pBR322 DNA cleavage assessed as ratio of drug-induced DNA cleavage to spontaneous DNA cleavage at 50 uM after 10 mins by gel electrophoresis. In a few lines:
as §3

Test [9] concerns the target T1, DNA gyrase (Staphylococcus aureus). Put plainly: Induction of Staphylococcus aureus DNA gyrase-mediated Escherichia coli pBR322 DNA cleavage assessed as ratio of drug-induced DNA cleavage to spontaneous DNA cleavage at 50 uM after 10 mins by gel electrophoresis. Format: protein-complex assay. In a few lines:
as §3

The test system of test [10] is Staphylococcus aureus. Put plainly: Induction of Staphylococcus aureus DNA topoisomerase 4-mediated Escherichia coli pBR322 DNA cleavage assessed as ratio of drug-induced DNA cleavage to spontaneous DNA cleavage at 50 uM after 10 mins by gel electrophoresis. In a few lines:
as §3

The subject of test [11] is Escherichia coli. Put plainly: Induction of Escherichia coli DNA topoisomerase 4 ParC […] mutant-mediated negatively supercoiled Escherichia coli pBR322 DNA cleavage assessed as amount of linear DNA generated per unit amount of enzyme at 50 uM after 10 mins by gel electrophoresis. The method in brief:
as §1

Test [12] relates to T2, DNA topoisomerase 4 subunit A (Escherichia coli K-12), P0AFI2 [S80L]. Put plainly: Induction of Staphylococcus aureus DNA topoisomerase 4 ParC S80L mutant-mediated Escherichia coli pBR322 DNA cleavage assessed as ratio of drug-induced DNA cleavage to spontaneous DNA cleavage at 50 uM after 10 mins by gel electrophoresis.
Test [13] relates to Escherichia coli. Nature of the test: Sensitivity ratio for induction of Escherichia coli DNA topoisomerase 4 over DNA gyrase-mediated negatively supercoiled Escherichia coli pBR322 DNA cleavage.
Test [14] concerns Staphylococcus aureus. Nature of the test: Sensitivity ratio for induction of Staphylococcus aureus DNA topoisomerase 4 over DNA gyrase-mediated negatively supercoiled Escherichia coli pBR322 DNA cleavage.
The subject of test [15] is Escherichia coli. Put plainly: Induction of Escherichia coli DNA topoisomerase 4-mediated negatively supercoiled Escherichia coli pBR322 DNA cleavage at 50 uM after 10 mins by gel electrophoresis. In a few lines: as §1
In test [16] the test system is Staphylococcus aureus. Put plainly: Induction of Staphylococcus aureus DNA topoisomerase 4-mediated negatively supercoiled Escherichia coli pBR322 DNA cleavage at 50 uM after 10 mins by gel electrophoresis. The method in brief: as §1

T1 sequence (P0A0K8 2-644 limits assumed): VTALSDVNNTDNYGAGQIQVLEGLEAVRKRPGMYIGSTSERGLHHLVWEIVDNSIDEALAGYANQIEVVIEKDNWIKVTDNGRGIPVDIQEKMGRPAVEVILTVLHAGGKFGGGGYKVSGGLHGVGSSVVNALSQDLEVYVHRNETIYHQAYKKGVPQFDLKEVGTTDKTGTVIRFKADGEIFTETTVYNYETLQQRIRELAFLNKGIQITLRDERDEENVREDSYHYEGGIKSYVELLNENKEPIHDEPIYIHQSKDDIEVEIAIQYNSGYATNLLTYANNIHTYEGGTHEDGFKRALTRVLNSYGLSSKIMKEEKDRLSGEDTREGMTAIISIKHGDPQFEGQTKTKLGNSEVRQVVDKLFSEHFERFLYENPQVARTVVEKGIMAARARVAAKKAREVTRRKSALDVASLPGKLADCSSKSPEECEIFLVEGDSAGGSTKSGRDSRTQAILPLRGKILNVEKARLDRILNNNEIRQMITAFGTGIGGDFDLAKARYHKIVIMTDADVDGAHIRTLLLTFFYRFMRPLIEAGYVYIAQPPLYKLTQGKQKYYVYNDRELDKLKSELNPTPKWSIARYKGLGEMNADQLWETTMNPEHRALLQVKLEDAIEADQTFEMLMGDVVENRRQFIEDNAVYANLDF
T1 sequence (P20831 whole entry partner): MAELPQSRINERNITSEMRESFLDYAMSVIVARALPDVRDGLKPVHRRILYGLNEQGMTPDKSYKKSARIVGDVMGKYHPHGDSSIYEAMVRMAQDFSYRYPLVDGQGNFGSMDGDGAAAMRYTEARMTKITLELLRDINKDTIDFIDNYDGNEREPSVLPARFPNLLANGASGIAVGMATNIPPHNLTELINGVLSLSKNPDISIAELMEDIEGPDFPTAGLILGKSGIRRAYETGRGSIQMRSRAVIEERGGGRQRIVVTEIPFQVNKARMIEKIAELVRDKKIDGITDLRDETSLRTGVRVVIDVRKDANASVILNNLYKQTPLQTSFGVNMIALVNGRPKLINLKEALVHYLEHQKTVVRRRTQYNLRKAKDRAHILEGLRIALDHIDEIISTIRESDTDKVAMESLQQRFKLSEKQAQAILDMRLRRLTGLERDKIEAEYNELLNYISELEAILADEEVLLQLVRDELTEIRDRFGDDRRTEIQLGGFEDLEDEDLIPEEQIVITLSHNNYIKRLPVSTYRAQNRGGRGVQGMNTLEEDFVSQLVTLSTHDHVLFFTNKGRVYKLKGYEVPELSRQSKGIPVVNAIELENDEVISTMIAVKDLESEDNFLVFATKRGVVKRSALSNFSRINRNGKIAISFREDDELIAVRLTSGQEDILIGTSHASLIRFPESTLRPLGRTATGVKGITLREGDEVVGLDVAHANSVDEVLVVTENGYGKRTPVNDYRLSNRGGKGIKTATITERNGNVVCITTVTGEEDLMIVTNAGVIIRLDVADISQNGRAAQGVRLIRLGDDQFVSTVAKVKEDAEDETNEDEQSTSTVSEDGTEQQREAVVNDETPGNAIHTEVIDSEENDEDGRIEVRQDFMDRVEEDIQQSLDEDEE

For the compound `CCn1cc(C(=O)O)c(=O)c2cc(F)c(N3CCNCC3)cc21`, the result (in the test on Escherichia coli [1]; in test [2]; with Escherichia coli [15]; in the test with Staphylococcus aureus [16]) was Active. Moreover, the Activity in test [3] was found to be 0.49 ng; in the test with Escherichia coli [4], 0.53 ng; in test [5] it was 0.39 ng; in the test on Staphylococcus aureus [6] it was 0.42 ng; in the test on Escherichia coli [11], 0.17 ng. Further, the Ratio in the test on Escherichia coli [7] was found to be 68.4; in the test with Escherichia coli [8], 3.79; in [9] it was 10; in the test on Staphylococcus aureus [10], 24.7; in test [12], 1.96; with Escherichia coli [13], 18. In addition, the Ratio in the test with Staphylococcus aureus [14] stood at 2.5.
